Measured values as given in ChEMBL document CHEMBL3992522, “Antileishmanial Activity of Pyrazolopyridine Derivatives and Their Potential as an Adjunct Therapy with Miltefosine” (J Med Chem, 2017).
Converted amounts (≈) assume the structure as drawn. The source made the active and inactive calls. No cut-off for these calls is given here.

Key:
Leishmania donovani [1] = experiment: Antileishmanial activity against Leishmania donovani MHOM/IN/80/DD8 promastigote forms harboring luciferase gene at 25 uM after 72 hrs by Steady-Glo reagent based luminescence assay relative to control; format: functional; details: MHOM/IN/80/DD8, 72 h, read-out: GI
Outline: (§1)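 Exponential-phase Dd8-Luc promastigotes at 1×10^6/mL in M199 with 10% FBS, 24 °C, given 50 and 25 µM for 72 h. Vehicle 0.1% DMSO. Steady-Glo added 1:1, luminescence (RLU) read. IC50 from four-parameter Hill regression, derived only where inhibition exceeded 90%. Means of at least three independent experiments.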

Leishmania donovani [2] = experiment: Antileishmanial activity against Leishmania donovani MHOM/IN/80/DD8 promastigote forms harboring luciferase gene at 50 uM after 72 hrs by Steady-Glo reagent based luminescence assay relative to control; format: functional; details: MHOM/IN/80/DD8, 72 h, read-out: GI; outline: as §1
Leishmania donovani [3] = experiment: Antileishmanial activity against Leishmania donovani MHOM/IN/80/DD8 amastigote forms harboring luciferase gene infected in mouse J774 cells at 25 uM after 72 hrs by Steady-Glo reagent based luminescence assay relative to control; format: functional; details: MHOM/IN/80/DD8, J774, 72 h, read-out: GI
Outline: (§2)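 Stationary-phase luciferase-expressing Dd8 promastigotes infected into J774 macrophages (4×10^4/mL seeded, 24 h, 37 °C, 5% CO2) at 1:8 macrophage:parasite for 24 h. Non-internalised parasites washed off. Compounds added at 50 and 25 µM in RPMI/10% FBS for 72 h. Lysis with Steady-Glo luciferin reagent plus PBS, luminescence read. Inhibition relative to untreated infected controls.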

Leishmania donovani [4] = experiment: Antileishmanial activity against Leishmania donovani MHOM/IN/80/DD8 amastigote forms harboring luciferase gene infected in mouse J774 cells at 50 uM after 72 hrs by Steady-Glo reagent based luminescence assay relative to control; format: functional; details: MHOM/IN/80/DD8, J774, 72 h, read-out: GI; outline: as §2
Leishmania donovani [5] = experiment: Antileishmanial activity against Leishmania donovani MHOM/IN/80/DD8 promastigote forms harboring luciferase gene after 72 hrs by Steady-Glo reagent based luminescence assay; format: functional; details: MHOM/IN/80/DD8, 72 h; outline: as §1
Leishmania donovani [6] = experiment: Antileishmanial activity against Leishmania donovani MHOM/IN/80/DD8 amastigote forms harboring luciferase gene infected in mouse J774 cells after 72 hrs by Steady-Glo reagent based luminescence assay; format: functional, cell-based; details: MHOM/IN/80/DD8, J774, 72 h
[7] = Cytotoxicity against mouse J774 cells assessed as reduction in cell viability after 72 hrs by MTT assay; format: cell-based
Outline: (§3)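 Vero and J774 cells seeded at 1×10^5 per well for 24 h, then exposed 72 h to seven two-fold dilutions from 500 to 7.81 μM. MTT solution (5 mg/mL stock) added for 2 h at 37 °C, formazan dissolved in DMSO and read at 540 nm. CC50 derived by the Huber and Koella method.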

[8] = Cytotoxicity against African green monkey Vero cells assessed as reduction in cell viability after 72 hrs by MTT assay; format: cell-based; details: chlorocebus sabaeus; outline: as §3
[9] = Selectivity index, ratio of CC50 for mouse J774 cells to IC50 for Leishmania donovani MHOM/IN/80/DD8 amastigote forms infected in mouse J774 cells; format: toxicity, cell-based; details: read-out: Ratio CC50/IC50
Outline: (§4)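 CC50: Vero or J774 cells (1×10^5/well) exposed 72 h to seven two-fold dilutions, 500–7.81 μM; MTT 2 h at 37 °C, formazan in DMSO read at 540 nm. IC50: luciferase-expressing Dd8 amastigotes in J774 macrophages (1:8), 72 h, luminescence, four-parameter Hill fit. SI = CC50/IC50, IC50 mean of three experiments.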

[10] = Selectivity index, ratio of CC50 for African green monkey Vero cells to IC50 for Leishmania donovani MHOM/IN/80/DD8 amastigote forms infected in mouse J774 cells; format: toxicity, cell-based; details: read-out: Ratio CC50/IC50; outline: as §4
Leishmania donovani [11] = experiment: Antileishmanial activity against Leishmania donovani MHOM/IN/80/DD8 promastigote forms harboring luciferase gene after 72 hrs by Steady-Glo reagent based two fold dilution assay; format: functional; details: MHOM/IN/80/DD8, 72 h
Outline: (§5)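 Promastigotes or J774-resident amastigotes treated 72 h with six two-fold dilutions from 200 µM down to 6.25 µM. Luciferase RLU fitted by four-parameter Hill non-linear regression to derive the […] inhibitory concentration (MIC).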

Leishmania donovani [12] = experiment: Antileishmanial activity against Leishmania donovani MHOM/IN/80/DD8 amastigote forms harboring luciferase gene infected in mouse J774 cells after 72 hrs by Steady-Glo reagent based two fold dilution assay; format: functional; details: MHOM/IN/80/DD8, 72 h; outline: as §5
[13] = Cytotoxicity against mouse J774 cells assessed as cell viability […] after 72 hrs by MTT assay relative to control; format: cell-based; details: read-out: Activity; outline: as §3
[14] = Cytotoxicity against African green monkey Vero cells assessed as cell viability up to 200 uM after 72 hrs by MTT assay relative to control; format: cell-based; details: chlorocebus sabaeus, read-out: Activity
Leishmania donovani [15] = experiment: Antileishmanial activity against Leishmania donovani MHOM/IN/80/DD8 promastigote forms harboring luciferase gene at 9.59 uM up to 72 hrs by MTT assay relative to control; format: functional; details: MHOM/IN/80/DD8, 72 h
Leishmania donovani [16] = experiment: Antileishmanial activity against Leishmania donovani MHOM/IN/80/DD8 amastigote forms harboring luciferase gene infected in mouse J774 cells at 7.36 uM up to 72 hrs by Giemsa staining based assay relative to control; format: functional; details: MHOM/IN/80/DD8, J774, 72 h
Outline: (§6)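 J774 macrophages in chamber slides infected with Dd8 promastigotes (1:10 cell:parasite in methods; 1:8 in legend) for 24 h, then treated 48 and 72 h. Cells methanol-fixed, stained with 20% Giemsa. Amastigotes per 100 macrophages counted against untreated infected controls.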

Leishmania donovani [17] = experiment: Antileishmanial activity against Leishmania donovani MHOM/IN/80/DD8 amastigote forms harboring luciferase gene infected in mouse J774 cells at 50 uM up to 72 hrs by Giemsa staining based assay relative to control; format: functional; details: MHOM/IN/80/DD8, J774, 72 h; outline: as §6
Leishmania donovani [18] = experiment: Antileishmanial activity against Leishmania donovani MHOM/IN/80/DD8 promastigote forms harboring luciferase gene at 6.25 to 12.5 uM up to 4 days by Steady-Glo reagent based luminescence assay; format: functional
Outline: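 Log-phase luciferase promastigotes at 1.0×10^6 at 24 °C, pH 7.4, given two-fold dilutions from 200 to 6.25 µM. RLU in lysed cultures measured daily for up to 4 days to plot growth curves. Three independent experiments.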

Leishmania donovani [19] = experiment: Antileishmanial activity against Leishmania donovani MHOM/IN/80/DD8 amastigote forms harboring luciferase gene infected in mouse J774 cells at 6.25 to 12.5 uM up to 4 days by Steady-Glo reagent based luminescence assay; format: functional, cell-based
Outline: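 Infected J774 macrophages held at 37 °C with two-fold dilutions from 200 to 6.25 µM. Intracellular amastigote growth followed by luciferase activity in lysed macrophages, expressed as RLU, over time. Three independent experiments.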

Leishmania donovani [20] = experiment: Antileishmanial activity against Leishmania donovani MHOM/IN/80/DD8 promastigote forms harboring luciferase gene at 50 uM up to 72 hrs by MTT assay relative to control; format: functional; details: MHOM/IN/80/DD8, 72 h
[21] = Stability in pH 1.2 simulated gastric fluid at 5 ug/ml after 120 mins by HPLC method
Outline: (§7)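 Incubated in simulated gastric fluid (pH 1.2) or simulated intestinal fluid (pH 6.5); percentage remaining intact determined after 120 min.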

[22] = Stability in pH 6.5 simulated intestinal fluid at 5 ug/ml after 120 mins by HPLC method; outline: as §7
[23] = Metabolic stability in mouse liver S9 fractions at 1 mM after 60 mins in presence of NADPH by HPLC method; format: ADME; details: read-out: Stability
[24] = Half life in mouse liver S9 fractions at 1 mM in presence of NADPH by HPLC method; format: ADME, tissue-based
Liver = experiment: Intrinsic clearance in mouse liver S9 fractions assessed per mg protein at 1 mM in presence of NADPH by HPLC method; format: ADME; details: s9, 1000 µM
[25] = Metabolic stability in mouse liver S9 fractions assessed as rate constant for metabolism at 1 mM after 60 mins in presence of NADPH by HPLC method; format: ADME, tissue-based
Leishmania donovani [26] = experiment: Antileishmanial activity against Leishmania donovani amastigote forms infected in Balb/c mouse assessed as inhibition of parasitic burden in liver up to 100 mg/kg, ip administered for 5 consecutive days measured on day 7 post last treatment by Giemsa staining based assay relative to control; format: functional
Leishmania donovani [27] = experiment: Antileishmanial activity against Leishmania donovani amastigote forms infected in Balb/c mouse assessed as inhibition of parasitic burden in spleen up to 100 mg/kg, ip administered for 5 consecutive days measured on day 7 post last treatment by Giemsa staining based assay relative to control; format: functional
Leishmania donovani [28] = experiment: Antileishmanial activity against Leishmania donovani amastigote forms infected in Balb/c mouse assessed as inhibition of parasitic burden in spleen at 200 mg/kg, ip administered for 5 consecutive days measured on day 7 post last treatment by Giemsa staining based assay relative to control; format: functional
Leishmania donovani [29] = experiment: Antileishmanial activity against Leishmania donovani amastigote forms infected in Balb/c mouse assessed as inhibition of parasitic burden in liver at 200 mg/kg, ip administered for 5 consecutive days measured on day 7 post last treatment by Giemsa staining based assay relative to control; format: functional

## COc1ccc(OC)c(C2C3=C(CC(C)(C)CC3=O)Nc3c2c(-c2c[nH]c4ccccc24)nn3-c2ccc(Cl)c(Cl)c2)c1 (stereo not given)
Leishmania donovani [1]
  inhibition of growth at 25 µM: 85.9%
Leishmania donovani [2]
  inhibition of growth at 50 µM: 90.6%
Leishmania donovani [3]
  inhibition of growth at 25 µM: 91.5%
Leishmania donovani [4]
  inhibition of growth at 50 µM: 95.8%
Leishmania donovani [5]
  IC50: 9.59 µM
Leishmania donovani [6]
  IC50: 7.36 µM
[7]
  CC50 at 72 h: 482 µM
[8]
  CC50 at 72 h: 498 µM
[9]
  selectivity ratio: 65.5
[10]
  selectivity ratio: 67.6
Leishmania donovani [11]
  MIC: 50 µM (≈ 30.7 µg/mL)
Leishmania donovani [12]
  MIC: 50 µM (≈ 30.7 µg/mL)
[13]
  viability at 72 h: > 95%
[14]
  viability at 72 h: > 95%
Leishmania donovani [15]
  inhibition at 9.59 µM: > 95%
Leishmania donovani [16]
  inhibition at 7.36 µM: > 93%
Leishmania donovani [17]
  inhibition at 50 µM: > 93%
Leishmania donovani [18]
  Activity: Active
Leishmania donovani [19]
  Activity: Active
Leishmania donovani [20]
  inhibition at 50 µM: > 95%
[21]
  Stability: 75%
[22]
  Stability: 58%
[23]
  remaining at 1 h, 1000 µM: 31%
[24]
  half-life at 1000 µM: 40 min
Liver
  CLH: 34.65 µL/min
[25]
  k el at 1 h, 1000 µM: 0.000283 s⁻¹
Leishmania donovani [26]
  inhibition (INH): >50%
Leishmania donovani [27]
  inhibition (INH): >50%
Leishmania donovani [28]
  Imax: 68%
Leishmania donovani [29]
  Imax: 62%
